The nature of data set [1]: melting temperature; fluorescence melt of hairpins on a sequencing array, two-state fit, raised by 9.35 °C to match UV melts. As to conditions: sodium 0.088 M. The procedure, abridged:
(§1)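 Cy3 signals were normalised both to pre-quench Cy3 and to control constructs. They came from library hairpins carrying annealed Cy3 and quencher oligos on a sequenced MiSeq flow cell, imaged in 50 mM Na-HEPES pH 8.0, 25 mM NaCl, in 2.5 °C steps up to 60 °C. Bootstrapped two-state fits gave melting temperature and folding enthalpy, and four replicates were combined by inverse variance. Fitted temperatures were then raised by 9.35 °C to match UV melts.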

Data set [2] is described as follows: folding enthalpy; higher = less favourable; fluorescence melt of hairpins on a sequencing array, two-state fit. As to conditions: sodium 0.088 M. The procedure, abridged:
as §1

As for GCAAAGGAAACTTTGC ((((((....)))))), in data set [1], the Tm was 55.3 °C. In data set [2], the folding enthalpy is -31.2 kcal/mol.

Consider GGATTCGGAAACGAATTC (.(((((....))))).), for which the Tm in data set [1] came out at 47.7 °C. Besides, in data set [2], the folding enthalpy was -33.2 kcal/mol.

As for GGCACAGCGAAAGCTGCC (((..(((....)))))), in data set [1], the Tm was 48.3 °C. Besides, the folding enthalpy in data set [2] is -12.3 kcal/mol.

On to GATCAATCTGTTGATC ((((((....)))))), for which, in data set [1], the Tm stood at 45.6 °C. In data set [2], the folding enthalpy was -35.1 kcal/mol.

With GACGAGCGAAAGCTTGTC (((.(((....))).))), in data set [1], the Tm came out at 61.2 °C. Moreover, the folding enthalpy in data set [2] is -36.8 kcal/mol.

Regarding GATCAAAATGTTGATC ((((((....)))))), the Tm in data set [1] is 38.4 °C. Also, the folding enthalpy in data set [2] is -28.1 kcal/mol.

In the case of GATCCCCGAGGGGATC ((((((....)))))), the Tm in data set [1] stood at 68.5 °C. Besides, the folding enthalpy in data set [2] was -37.2 kcal/mol.

In the case of GAGTGGGGAAACTCGCTC (((.(.(....).).))), the Tm in data set [1] came to 40.4 °C. Moreover, the folding enthalpy in data set [2] is -29.6 kcal/mol.

For the sequence GCGTTACGAAAGTATCGC (((.(((....))).))), the Tm in data set [1] was found to be 55.2 °C. For the same sequence, the folding enthalpy in data set [2] is -47.6 kcal/mol.

Regarding GCTGTAGGAAACTACGGC ((.((((....)))).)), the Tm in data set [1] amounted to 53.3 °C. Also, the folding enthalpy in data set [2] was -42.9 kcal/mol.

GTTACCGAAAGGTTAAAC ((((((....)))..))): the Tm in data set [1] came to 30.6 °C. Also, the folding enthalpy in data set [2] is -9.83 kcal/mol.

Turning to GAAGGTGGAAACGCTTTC (((.(.(....).).))), in data set [1], the Tm stood at 24.2 °C. Further, the folding enthalpy in data set [2] was -9.77 kcal/mol.

For GTCTGCGAAAGCATAGAC ((((((....)))..))), the Tm in data set [1] came to 45.9 °C. Besides, in data set [2], the folding enthalpy was -19.9 kcal/mol.

On to GCTTGGGGAAACCTAAGC ((((.((....)).)))), for which the Tm in data set [1] was found to be 47.8 °C. Moreover, the folding enthalpy in data set [2] is -32.1 kcal/mol.

GAGGGCGAAAGCCCCTC ((((((....))).))): the Tm in data set [1] was 57.1 °C. Further, in data set [2], the folding enthalpy is -9.57 kcal/mol.

Take GCGGCCGCCCGC ((((....)))): in data set [1], the Tm was 63.2 °C. Further, in data set [2], the folding enthalpy was -17.1 kcal/mol.

For the sequence GATCAGTATACTGATC ((((((....)))))), the Tm in data set [1] came out at 54.3 °C. Moreover, the folding enthalpy in data set [2] was -45 kcal/mol.

In the case of GTAGGGGGAAACCCCTGC (.(((((....))))).), the Tm in data set [1] was 53.2 °C. Moreover, in data set [2], the folding enthalpy was -21.9 kcal/mol.

Consider GATCCTCCGGAGGATC ((((((....)))))), for which the Tm in data set [1] is 55.1 °C. Moreover, the folding enthalpy in data set [2] was -29.5 kcal/mol.

In the case of GATCATTCTCATGATC ((((((....)))))), the Tm in data set [1] was found to be 47.1 °C. Also, in data set [2], the folding enthalpy was -32.8 kcal/mol.

As to CGATGCCGGAAACGGTCG (((..(((....)))))), the Tm in data set [1] was 32.7 °C. Also, the folding enthalpy in data set [2] is -10 kcal/mol.

As for GATCCTTGCGAGGATC ((((((....)))))), the Tm in data set [1] amounted to 54.8 °C. For the same sequence, the folding enthalpy in data set [2] was -49.1 kcal/mol.

As to GCTGCTTCGAAAGAAAGC (((..(((....)))))), in data set [1], the Tm was found to be 39.6 °C. For the same sequence, in data set [2], the folding enthalpy was -18 kcal/mol.

Consider GCTCAAGAAATTGAGC ((((((....)))))), for which, in data set [1], the Tm turned out to be 55.3 °C. Further, in data set [2], the folding enthalpy is -34.1 kcal/mol.

On to GATCTAGCCATAGATC ((((((....)))))), for which the Tm in data set [1] was found to be 49.3 °C. Besides, the folding enthalpy in data set [2] is -41 kcal/mol.

Take GGGTTCGAAAGAAAACCC ((((((....)))..))): in data set [1], the Tm stood at 42.2 °C. Besides, the folding enthalpy in data set [2] was -23.8 kcal/mol.

For the sequence GATCTCTAACGAGATC ((((((....)))))), the Tm in data set [1] is 49.4 °C. Further, in data set [2], the folding enthalpy was -33.4 kcal/mol.

On to GCCGGGCGAAAGCCTAGC ((..(((....)))..)), for which the Tm in data set [1] is 44.1 °C. Besides, the folding enthalpy in data set [2] is -13.6 kcal/mol.

Take GCATCGACGAAAGTCTGC (((..(((....)))))): the Tm in data set [1] worked out at 33.6 °C. In data set [2], the folding enthalpy was -15.8 kcal/mol.

For the sequence GGCAGCGAAAGCTTCGCC ((((((....)))..))), the Tm in data set [1] amounted to 49.1 °C. The folding enthalpy in data set [2] is -17.4 kcal/mol.

On to GTATGCGAAAGCAGTAC ((((((....))).))), for which the Tm in data set [1] came to 39.5 °C. The folding enthalpy in data set [2] is -17.7 kcal/mol.

Regarding GCATGCGAAAGCATTTGC ((((((....)))..))), the Tm in data set [1] is 42.3 °C. The folding enthalpy in data set [2] is -14.4 kcal/mol.

GGAGAGTCGAAAGACTCC (((..(((....)))))): the Tm in data set [1] worked out at 46.6 °C. The folding enthalpy in data set [2] was -10.9 kcal/mol.

GCGAATCCGAAAGGACGC (((..(((....)))))): the Tm in data set [1] was 48.7 °C. The folding enthalpy in data set [2] is -26.1 kcal/mol.

GCATCGCGAAAGCTATGC ((((.((....)).)))): in data set [1], the Tm stood at 59 °C. Further, the folding enthalpy in data set [2] was -24.1 kcal/mol.

For GATCGAGTGTCGATC ((((((...)))))), in data set [1], the Tm came to 49.8 °C. Further, the folding enthalpy in data set [2] is -37.6 kcal/mol.

As for GGCCGACGAAAGTCCGCC (((.(((....))).))), the Tm in data set [1] turned out to be 55.1 °C. For the same sequence, the folding enthalpy in data set [2] is -39 kcal/mol.

These data come from the array DNA melting data of Ke et al. (doi:10.1101/2024.01.08.574731).
